Reference: publication PMC2835692 (Journal of cardiovascular pharmacology, 2009)
Where two headings read alike, the source gives them in different places. Values belong to the compound of their own block, whether it stands above or below them.

Columns and labels:
[1] = biological target: recombinant human MMP-13 catalytic domain (Homo sapiens, UniProt P45452); assay: Recombinant MMP fluorescent assay, MMP-13; format: biochemical; settings: read-out: IC50 MMP-13; 1 hour preincubation at 37°C
[2] = biological target: recombinant human MMP-12 catalytic domain (Homo sapiens, UniProt P39900); assay: Recombinant MMP fluorescent assay, MMP-12; format: biochemical
[3] = tested on: cocultured neonatal rat cardiac fibroblasts/myocytes; assay: MTT cell viability assay; format: cell-based; settings: 24 hours incubation
[4] = tested on: isolated infarcted rat hearts; assay: Langendorff isolated perfused rat heart, infarction; settings: 5 μM
[5] = biological target: recombinant human MMP-8 catalytic domain (Homo sapiens, UniProt P22894); assay: Recombinant MMP fluorescent assay, MMP-8; format: biochemical; settings: read-out: IC50 MMP-8; 1 hour preincubation at 37°C
[6] = biological target: T1, recombinant human MMP-7 catalytic domain (Homo sapiens, UniProt P09237); assay: Recombinant MMP fluorescent assay, MMP-7; format: biochemical
T1 sequence (P09237 95-267): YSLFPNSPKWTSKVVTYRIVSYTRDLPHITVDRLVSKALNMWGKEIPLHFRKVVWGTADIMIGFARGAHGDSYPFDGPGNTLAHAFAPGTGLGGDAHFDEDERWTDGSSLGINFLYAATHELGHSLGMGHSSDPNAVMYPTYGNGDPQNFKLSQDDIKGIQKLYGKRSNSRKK
Procedure, shortened: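 Kit-based fluorogenic substrate assay. Test compound was dissolved in DMSO, with 0.005% final DMSO in buffer (50 mM HEPES, 10 mM CaCl2, 0.05% Brij-35, pH 7.5). Substrate was added to start the reaction. Fluorescence (ex 335/em 405 nm) was read every 60 s for 30 min, with 1 s shaking between reads. Rates came from linear kinetic regions; IC50 from activity versus log[inhibitor]. o-Phenanthroline confirmed MMP-dependent cleavage.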

[7] = biological target: T2, recombinant human MMP-1 catalytic domain (Homo sapiens, UniProt P03956); assay: Recombinant MMP fluorescent assay, MMP-1; format: biochemical; settings: read-out: IC50 MMP-1; 1 hour preincubation at 37°C
T2 sequence (P03956 100-269 limits assumed): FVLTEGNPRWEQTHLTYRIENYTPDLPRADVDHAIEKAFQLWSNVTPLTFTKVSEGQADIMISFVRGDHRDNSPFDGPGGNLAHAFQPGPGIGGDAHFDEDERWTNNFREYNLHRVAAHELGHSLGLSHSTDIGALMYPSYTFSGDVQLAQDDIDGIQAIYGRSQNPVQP

[8] = biological target: recombinant human MMP-9 catalytic domain (Homo sapiens, UniProt P14780); assay: Recombinant MMP fluorescent assay, MMP-9; format: biochemical; settings: read-out: IC50 MMP-9; 1 hour preincubation at 37°C
[9] = biological target: recombinant human MMP-2 catalytic domain (Homo sapiens, UniProt P08253); assay: Recombinant MMP fluorescent assay, MMP-2; format: biochemical; settings: read-out: IC50 MMP-2; 1 hour preincubation at 37°C
[10] = tested on: isolated stunned rat hearts; assay: Langendorff isolated perfused rat heart, stunning; settings: for Improvement in RPP versus controls: at 30-minute reperfusion; for Coronary flow rates versus controls: during reperfusion; for cTnI release versus controls: after ischemia
[11] = biological target: recombinant human MMP-3 catalytic domain (Homo sapiens, UniProt P08254); assay: Recombinant MMP fluorescent assay, MMP-3; format: biochemical; settings: read-out: IC50 MMP-3; 1 hour preincubation at 37°C
[12] = read-out: IC50 MMP-12, 1 hour preincubation at 37°C
[13] = read-out: IC50 MMP-7, 1 hour preincubation at 37°C

Chain of recombinant human MMP-12 catalytic domain (P39900 106-263 limits assumed): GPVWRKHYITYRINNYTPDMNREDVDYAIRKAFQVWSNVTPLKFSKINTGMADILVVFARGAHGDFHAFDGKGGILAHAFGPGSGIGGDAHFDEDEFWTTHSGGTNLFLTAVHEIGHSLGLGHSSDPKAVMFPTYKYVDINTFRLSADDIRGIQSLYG
Chain of recombinant human MMP-9 catalytic domain (P14780 107-444 limits assumed): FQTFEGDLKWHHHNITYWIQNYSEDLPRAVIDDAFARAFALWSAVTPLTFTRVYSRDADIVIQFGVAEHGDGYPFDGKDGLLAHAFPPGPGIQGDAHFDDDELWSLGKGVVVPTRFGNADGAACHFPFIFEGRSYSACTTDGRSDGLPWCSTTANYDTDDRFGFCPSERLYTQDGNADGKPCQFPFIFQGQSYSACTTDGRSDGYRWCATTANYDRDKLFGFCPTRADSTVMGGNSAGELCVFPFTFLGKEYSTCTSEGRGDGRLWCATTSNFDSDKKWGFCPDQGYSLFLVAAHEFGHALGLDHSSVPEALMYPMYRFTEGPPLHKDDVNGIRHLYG
Chain of recombinant human MMP-8 catalytic domain (P22894 100-262 limits assumed): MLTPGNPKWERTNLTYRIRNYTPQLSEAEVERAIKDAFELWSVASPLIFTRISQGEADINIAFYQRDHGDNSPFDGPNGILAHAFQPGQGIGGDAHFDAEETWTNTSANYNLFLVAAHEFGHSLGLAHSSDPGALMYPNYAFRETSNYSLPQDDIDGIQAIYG
Chain of recombinant human MMP-2 catalytic domain (P08253 110-446 limits assumed): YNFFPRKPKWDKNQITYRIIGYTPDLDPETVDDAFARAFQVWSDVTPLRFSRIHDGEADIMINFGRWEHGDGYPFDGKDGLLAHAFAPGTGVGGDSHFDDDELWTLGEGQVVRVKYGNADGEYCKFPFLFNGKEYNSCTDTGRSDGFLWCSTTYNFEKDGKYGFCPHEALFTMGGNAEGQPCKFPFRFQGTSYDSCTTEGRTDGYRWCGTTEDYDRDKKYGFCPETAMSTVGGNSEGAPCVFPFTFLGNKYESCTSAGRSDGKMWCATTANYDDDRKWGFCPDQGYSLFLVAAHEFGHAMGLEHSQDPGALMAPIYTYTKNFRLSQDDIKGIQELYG
Chain of recombinant human MMP-3 catalytic domain (P08254 100-272 limits assumed): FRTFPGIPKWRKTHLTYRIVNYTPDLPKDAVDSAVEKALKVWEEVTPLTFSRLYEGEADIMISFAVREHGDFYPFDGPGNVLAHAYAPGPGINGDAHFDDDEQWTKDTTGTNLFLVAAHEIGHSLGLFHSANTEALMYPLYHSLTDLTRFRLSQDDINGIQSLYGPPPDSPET

SMILES: O=C(NCc1ccc(-c2ccccc2)cc1)c1cccc(=O)n1O [1,2-HOPO-2]
IC50 [1]: 4100 nM | IC50 [2, 12]: 18 nM | Concentration without compromise of cell viability (lack of cytotoxicity) ([3]; 0.01-1000 μM tested): < 10 µM | Reduction of collagen degradation versus controls ([4]; 30-minute global ischemia (infarction), opalation): ~ 60% | Collagen degradation (opalation) ([4]; 30-minute global ischemia (infarction), controls 1.53 ± 0.66): 0.56 ± 0.29 AFU | Troponin I release ([4]; 30-minute global ischemia, data not shown): significantly reduced troponin I release | Coronary flow rates versus controls ([4]; conditions of infarction, data not shown): higher coronary flow rates versus controls | Improved recovery in RPP versus controls ([4]; infarcted hearts, at 30-minute reperfusion): ~ 17% | RPP in treated hearts ([4]; infarcted hearts, at 30-minute reperfusion, controls 28%): 45% | IC50 [5]: 86 nM | IC50 [6, 13]: > 50000 nM | IC50 [7]: > 50000 nM | IC50 [8]: 27100 nM | IC50 [9]: 920 nM | Peak systolic pressure (PSP) ([10]; 5 μM, data not shown): significant rise in PSP | Reduction in myocardial edema versus controls ([10]; 5 μM, stunned hearts): ~ 10% | Collagen damage (opalation) ([10]; 5 μM, stunned hearts (20-minute GNFI), controls 1.49 ± 1.0): 1.45 ± 0.89 AFU | Improvement in RPP versus controls ([10]; 5 μM, stunned hearts): ~ 23% | Coronary flow rates versus controls ([10]; 5 μM, stunned hearts): higher coronary flow rates versus controls | Reduction in ventricular wet weight versus controls ([10]; 5 μM, stunned hearts, end of reperfusion): ~ 15% | Ventricular wet weight ([10]; 5 μM, stunned hearts, end of reperfusion, controls 820 ± 72): 700 ± 34 mg | Wet to dry weight ratio (edema) ([10]; 5 μM, stunned hearts, controls 5.4 ± 0.21): 4.9 ± 0.02 | Reduction of muscle damage ([10]; abstract, troponin I): ~ 25% | Improvement in coronary flow rates ([10]; abstract, versus controls): ~ 22% | cTnI release versus controls ([10]; stunned hearts): significant reductions in cTnI release versus controls | IC50 [11]: 560 nM

IC50 ([2]; IC50 MMP-12, 1 hour preincubation at 37°C): < 50 nM | IC50 ([2]; IC50 MMP-12, as stated in discussion text): ≤ 50 nM | IC50 ([6]; IC50 MMP-7, 1 hour preincubation at 37°C): 500 nM
SMILES: COc1ccc(S(=O)(=O)N(Cc2cccnc2)[C@@H](C(=O)NO)C(C)C)cc1 [CGS27023A]
Improvement in RPP versus controls ([10]; 5 μM, stunned hearts): ~ 8% | Coronary flow rates versus controls ([10]; 5 μM, stunned hearts): did not improve coronary flow rates | cTnI release versus controls ([10]; stunned hearts): no significant changes in cTnI release

IC50 [2, 12]: < 50 nM | IC50 [5]: < 50 nM | IC50 [6, 13]: 3000 nM | IC50 [8]: 3000 nM
SMILES: CC(C)[C@H](NS(=O)(=O)c1ccc(-c2ccc(Br)cc2)cc1)C(=O)O [PD166793, reference compound]
Concentration with loss of cell viability [3]: greater than 10 μM | Improvement in RPP versus controls ([10]; 5 μM, stunned hearts): ~ 8% | Coronary flow rates versus controls ([10]; 5 μM, stunned hearts): did not improve coronary flow rates | cTnI release versus controls ([10]; stunned hearts): no significant changes in cTnI release
